From the EternaBench riboswitch data

Test system: MS2 coat protein
Experiment: apparent Kd, MS2 coat protein; higher = weaker binding; RNA-MaP array; FMN 200 µM where present
Outline: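 The apparent Kd is the median of filtered binding-curve fits, one per cluster, to green signal normalised to red-channel RNA signal and control-cluster median Fmax. The clusters were on Illumina sequencing chips, and stalled E. coli RNA polymerase had transcribed the designs on them. Titration used SNAP-549-labelled MS2 coat protein from 0.7 or 1.5 nM, doubling to 3 µM, without and then with constant ligand, in 100 mM Tris-HCl pH 7.5, 80 mM KCl, 4 mM MgCl2, BSA, DTT, yeast tRNA and Tween-20.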

[1] = designed as: OFF switch for flavin mononucleotide, no ligand
[2] = ligand present: flavin mononucleotide, designed as: OFF switch for flavin mononucleotide
[3] = designed as: ON switch for flavin mononucleotide, no ligand
[4] = ligand present: flavin mononucleotide, designed as: ON switch for flavin mononucleotide

Row | Sequence | apparent Kd [1] | apparent Kd [2] | apparent Kd [3] | apparent Kd [4]
1 | UGUGCCUCGAGAGGAUAUACAUGAGGAUCACCCAUGUAAGUAGAGGUGGAAACACCUCUACAAAUGUAGAAGGCUCGAGGCACA | 20.6 nM | 58.3 nM |  | 
2 | GCUACGUCAGGAUAUCUGAUGUCUAACUUCGGUUAGACAUCAGAGAAGGGACAUGAGGAUCACCCAUGUAGCAG | 114 nM | 112 nM |  | 
3 | AGGAAACAUGAGGAUCACCCAUGUGAGGAUAUUUGAAAGAAAAGAAAAGAAAGAAGAAGAAGAAGGCACAAGAA | 32.4 nM | 35.5 nM |  | 
4 | AGAGAUGACGAAGGAUAUGGAUACAUGAGGAUCACCCAUGUUUAUUUAGUGAUUUUGUAUGAAUACCAGAAGGUCGAAUAAAAG | 125 nM | 342 nM |  | 
5 | CCAACUGGAGGAUAUGCAGCGGCGGUCUCUUGGUUUGCAUUACAUGAGGAUCACCCAUGUAGAAGGCCGGUUGU | 117 nM | 201 nM |  | 
6 | GCGUCAGAAUUAAUUGUGACAUACAGAAGGCAAAAUUAAGGAUAAGACAUGAGGAUCACCCAUGUUGAGGAUAUGUAGUGACGC | 8.7 nM | 7.57 nM |  | 
7 | ACGGCUGUCAGAGGAUAUGGUUACAUGAGGAUCACCCAUGUCAAGGGUCUAACUAAGUAUAACUACUAGAAGGCUGAUGGCCGA | 674 nM | 350 nM |  | 
8 | UGAAAUCAUGUAGGAUAUGCAUGGCGAAGCUACGCAGAAGGACAUGAGGAUCACCCAUGUUAUGGCUACCCAGUUCGGUGGCAA | 51.8 nM | 117 nM |  | 
9 | AUGUGGUGCGUAGGAUAUCAUUAAAGAAAACCCUGAGAAGGACGUGAGGACAUGAGGAUCACCCAUGUGGAUCACCCAUGUCAU | 320 nM | 285 nM |  | 
10 | CUGUGAGGGAUCCAGAAUUACAACAUGAGGAUCACCCAUGUACAGGAUAUAGGGUUGAUAGGCGCCUAGAAGGGUAUGAUCACG | 632 nM | 584 nM |  | 
11 | UGCAUGUGAGGAUAUGUGUACUGUUUUUUGUUUAGAUGUACACAGAAGGCACAUGAGGAUCACCCAUGUAGUAC | 95.8 nM | 22.4 nM |  | 
12 | UUAAUCUGAACAUGAGGAUCACCCAUGUAUCUUACCUUAGGACAGGAUAUAGAUGUUAAGAAUUACUAGAAGGGUCAGUAUAUU |  |  | 42.5 nM | 35.9 nM
13 | ACGUUUUUUGAGGAUAUGCGAUAUUUUUUUAUCGUAGAAGGCGAUACAUGAGGAUCACCCAUGUUUAUGGGCAU | 197 nM | 204 nM |  | 
14 | GUCCUUUCUGAGGAUAUUAUCCUUUCCGAUUGAUAAGAAGGCAGUACAUGAGGAUCACCCAUGUGGGUUGUCUG | 29.8 nM | 38.3 nM |  | 
15 | AUAAAUAAGGAGGAUAUCGUAUCGGAAACGAUACGAGAAGGUCUAACAUGAGGAUCACCCAUGUUCCUCAAUAA | 37.7 nM | 58.5 nM |  | 
16 | ACUAGAUGCGUGAAAUAACACAUGAGGAUCACCCAUGUGACACAGGAUAUAACCAGAUCAGAAAGUUAGAAGGGUGAGCACGCA |  |  | 39.2 nM | 21.2 nM
17 | GCAGGUUAAGUCAGGAUAUACCUAUGGAUACAUAGGUAGAAGGGACAUGAGGAUCACCCAUGUGACUCACCUGC | 27.9 nM | 57.6 nM |  | 
18 | AUACAUGAGGAUCACCCAUGUCGCAGGUUAAGGCCCAAAUCGAGAAGGGAUUCGGUCAAGCCUAAUCAGGAUAUCGGUGGAGCC |  |  | 84.3 nM | 69.6 nM
19 | GUCGGAAACGACAAAAGUACCCGAGCAGAAGGGUGAAAACAUGAGGAUCACCCAUGUAAAUAAUCACAGGAUAUGCUCGGGUAC |  |  | 6.09 nM | 4.43 nM
20 | CUAUUGCUAACAGGAUAUAUGAGUCCUACAUGAGGAUCACCCAUGUAGGUGAUCAGCCGUGAUUAGUAGAAGGGUUAGCAAUAG |  |  | 12.2 nM | 6.91 nM
21 | UGAUAGGACAGAGGAUAUACGUGCUAGAGAUACUAGCAAAUAAUCCUUACAUGAGGAUCACCCAUGUAGAAGGCUGUCCUAUCU | 19.3 nM | 47.4 nM |  | 
22 | AUCCGUCGUGUGAGGAUAUAAGAGUUCAAGGUUGUUUAGAAGGUACAUGAGGAUCACCCAUGUCACCCUGAUUG | 14.9 nM | 14.9 nM |  | 
23 | UGUCGGAGCAGAGGAUAUACAUGAGGAUCACCCAUGUAAUAAGAUCAAGCCUGGAAACAGGCAAUGUAGAAGGCUGCUCCGACA | 34 nM | 422 nM |  | 
24 | UGUGCUGAAGGAUAUGCGUAAGCUCGGUGACGAGCAGGUCUACAUGAGGAUCACCCAUGUAGAAGGUCAGUACU | 15.8 nM | 16 nM |  | 
25 | GGAUAAGACAGAGGAUAUACGUGCUAGAGAUACUAGCAAAAUUUCCUCACAUGAGGAUCACCCAUGUAGAAGGCUGUCCUAUCG | 16.9 nM | 291 nM |  | 
26 | UUGGACGUCGUAGGAUAUGUAGGCUAUUCCUACAUGAGGAUCACCCAUGUUGACAUGGAAGAAGGACAGAAGGACGAUGUCCAU |  |  | 30.4 nM | 3.85 nM
27 | GGGUACAUCGGAGGAUAUCAUGUAAAUACAUGAGGAUCACCCAUGUCGAUGGAGACAUCGGAGAUUGAGAAGGCCGAUGUACCA |  |  | 154 nM | 10.1 nM
28 | GGCCUGUAAGGAUAUUAGUAGUAGUCAGAAAAGACUAUUACUGAGAAGGUACAUGAGGAUCACCCAUGUUGGCC | 17.4 nM | 20.1 nM |  | 

Row | Sequence | apparent Kd [1] | apparent Kd [2] | apparent Kd [3] | apparent Kd [4]
29 | CUAUUUAGUGCCUCAUGUACAUGAGGAUCACCCAUGUUAACUUAGGAUAUAUUUAUAUUGAUAGAGUAGAAGGAAGUACUAUUU | 22 nM | 18.8 nM |  | 
30 | AUGGUUGUCGUAGGAUAUGUAGGAUAUUCCUACAUGAGGAUCACCCAUGUUCGCAUGGAAGAAGGACAGAAGGACGAUGACCAU |  |  | 1150 nM | 9.7 nM
31 | AAGUUCUGAGGAUAUACAUAGAUUUACAUGAGGAUCACCCAUGUUCCUCUAUGUAUUAAUGUAGAAGGCAGAAGAA | 24.4 nM | 185 nM |  | 
32 | AAAACUGGAGGAUAUACAUGAGGAUCACCCAUGUGUGGAUGGGCUGUGUCGGCGUCAGGUAGAAGGCCACAAAA | 70 nM | 130 nM |  | 
33 | CCACGUCACAUUAACAUGAGGAUCACCCAUGUCUCUUGACAUGAGGAUAUGGAUCCUAAUUGGAUCCAGAAGGCAUGGACGUGG |  |  | 1370 nM | 99.8 nM
34 | UGGAUGGUAUGAGGAUAUGCGCGCGAAACGCGCGCAGAAGGCAUGUCAAUAGACAUGAGGAUCACCCAUGUAUUAUCCAUCCAC |  |  | 192 nM | 13 nM
35 | GGUACACAUGAGGAUCACCCAUGUCAGGAUAUCUGGAUACUCUUUAUUUUAGAUAUCCAGAGAAGGGACGUGCC | 30.8 nM | 40.9 nM |  | 
36 | GUGAUACAUGAGGAUCACCCAUGUCAGGAUAUGAUACUAUGUACUUCGGUACAUAGUAUCAGAAGGGACAGUGA | 138 nM | 92.5 nM |  | 
37 | CUUCUGUCAGGAUAUGCGAAUCGGCACUGGGUCAGUGGCGAGCAGAAGGGACAUGAGGAUCACCCAUGUAAAGU | 32.8 nM | 131 nM |  | 
38 | UGUUGUAUUACAGGAUAUCUAUUGUUGUUAUUUAGAGAAGGGUAUUCACAUGAGGAUCACCCAUGUAUAUACGAGGAAGUUGUG |  |  | 56 nM | 56.6 nM
39 | GUGUACAGAGGAUAUACUUAUGGAGUUACGAAAGUAACUUCACAUGAGGAUCACCCAUGUAGAAGGCUGUACAC | 27.3 nM | 31 nM |  | 
40 | GUAGCUAUCGGAGGAUAUUCAUACCGCAAACGGACAUGAGGAUCACCCAUGUGGCGAAAGCAUUGGGAGAAGGCCGAUAGCUAC |  |  | 22.5 nM | 5.68 nM
41 | UGAUAGGACAGAGGAUAUACAGAUAGGAUCUACUAUCAAACAGUCCUAACAUGAGGAUCACCCAUGUAGAAGGCUGUCCUAUCU | 20.9 nM | 79.2 nM |  | 
42 | AGUGUGUGGCAGGAUAUUCUAAUCGUGAGUCGGGAAGAAGGGUCUACAUGAGGAUCACCCAUGUAAGCGGUUGA | 132 nM | 144 nM |  | 
43 | GCAUGCGUUCGAGGAUAUCGGUGAGAAACGGAACGAGAAGGCGAUCGAAUGUCACAUAUUAUGUACAUGAGGAUCACCCAUGUA |  |  | 126 nM | 37.8 nM
44 | GAGCGAAAGCUCAAUGUCGAUAGCAGAAGGACAUCCAAUAACAUGAAAACAUGAGGAUCACCCAUGUAGGAUAUGCUAUCGACU | 5.55 nM | 6.55 nM |  | 
45 | CCACGUCACAUCUACAUGAGGAUCACCCAUGUCAAAAGACAUGAGGAUAUGCAUCCUAAUUGGAUGCAGAAGGCAUGGACGUGG |  |  | 972 nM | 69.7 nM
46 | GGGAAACAUGAGGAUCACCCAUGUGAGGAUAUCGAAAAAAAAAAAAAAAAAAAAAAAACGAGAAGGCACACCGG | 71 nM | 110 nM |  | 
47 | GCACAUGGCAUAGGAUAUAGAUCGAUUGUUUAAAUAGGUAGUUGGACUUAACUAGAAGGAUGAAACAUGAGGAUCACCCAUGUA |  |  | 394 nM | 68 nM
48 | ACAUGAGGCGCAGGAUAUGCAACAUGAUGAGUAGCAGAAGGGUGACAACAUGAGGAUCACCCAUGUAACAUGAGGAUCACCCAU | 28.3 nM | 33.3 nM |  | 
49 | UAAGUUGUGGUAGGAUAUACUUUAAAUUUCUCUAUCCAUACAUGAGGAUCACCCAUGUUUACAUUGUAGAAGGACCUUUUUGUU | 24.2 nM | 21.1 nM |  | 
50 | GUCGUACAUGAGGAUCACCCAUGUGAGGAUAUGAGUGACUCAGUGAAAACUGAGUCACUCAGAAGGCGCAUGAU | 84.5 nM | 384 nM |  | 
51 | AUCAGCUUGACAGGAUAUACAUCACUGCGAAAGCAGUGUAUCUUAAUAACAUGAGGAUCACCCAUGUAGAAGGGUCGAGCUGAU | 18.4 nM | 32.6 nM |  | 
52 | GGUGAGCAAGGAUAUACAUGAGGAUCACCCAUGUGAGAUGCGCAGGGCCCGAUGAUAGGUAGAAGGUGCGUCAC | 34.5 nM | 72.8 nM |  | 
53 | GCUCUUGUCAAGAAGGGCUCGCGGUACGCUGCAGCAGGAUAUUGACAUGAGGAUCACCCAUGUCGACCGGAACAUCAUUGAGGG | 26.2 nM | 178 nM |  | 
54 | CAGUCUACAGGAUAUACAUGAGGAUCACCCAUGUGUAUUCACUUUCAGUAGUCUUUAUGUAGAAGGGUAGACUG | 15.9 nM | 26.7 nM |  | 
55 | GCCUUAUCGGUCAGGAUAUACACUUGUUAGUUGUUGUAGAAGGGACAUGAGGAUCACCCAUGUACAUUACAUUG | 23.2 nM | 58.5 nM |  | 
